Measured values reported in ChEMBL document CHEMBL4477209, “Indole-2-carboxamide-based MmpL3 Inhibitors Show Exceptional Antitubercular Activity in an Animal Model of Tuberculosis Infection” (J Med Chem, 2016).
≈ marks a conversion by molar mass, not a printed value. Calls of active or inactive are those of the source. The calls are words filed in the database; no cut-off is given here.

How the values were obtained:
[1] = target: T1, Aryl hydrocarbon receptor (Homo sapiens, UniProt P35869); test: Transactivation of AhR (unknown origin) assessed as upregulation of CYP1A2; format: ADME
T1 sequence (P35869 whole entry): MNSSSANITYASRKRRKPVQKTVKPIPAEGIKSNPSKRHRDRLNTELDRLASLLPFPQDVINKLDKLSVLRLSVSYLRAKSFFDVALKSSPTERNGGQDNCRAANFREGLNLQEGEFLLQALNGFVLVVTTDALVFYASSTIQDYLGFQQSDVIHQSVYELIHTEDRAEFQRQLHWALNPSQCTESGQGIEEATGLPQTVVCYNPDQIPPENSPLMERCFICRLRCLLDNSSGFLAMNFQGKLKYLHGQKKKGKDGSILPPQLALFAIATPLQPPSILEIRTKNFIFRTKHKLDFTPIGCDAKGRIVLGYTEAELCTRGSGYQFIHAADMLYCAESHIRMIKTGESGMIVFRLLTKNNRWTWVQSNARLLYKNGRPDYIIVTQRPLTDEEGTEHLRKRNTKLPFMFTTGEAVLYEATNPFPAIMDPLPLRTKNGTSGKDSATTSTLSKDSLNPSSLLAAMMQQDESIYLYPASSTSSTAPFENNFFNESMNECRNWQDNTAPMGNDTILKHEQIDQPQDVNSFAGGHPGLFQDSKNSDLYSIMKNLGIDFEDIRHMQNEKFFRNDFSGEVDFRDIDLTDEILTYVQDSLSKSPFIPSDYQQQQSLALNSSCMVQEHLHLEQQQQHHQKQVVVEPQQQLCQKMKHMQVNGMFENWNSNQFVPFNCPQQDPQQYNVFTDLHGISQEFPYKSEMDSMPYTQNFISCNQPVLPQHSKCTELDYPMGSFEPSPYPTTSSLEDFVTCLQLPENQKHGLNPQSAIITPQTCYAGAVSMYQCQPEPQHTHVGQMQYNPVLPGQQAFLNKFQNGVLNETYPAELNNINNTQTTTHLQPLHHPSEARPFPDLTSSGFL
Method in brief: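 Nuclear receptor reporter-gene induction assay, with reporters coupled to PXR, CAR or AhR. Compound was tested at 0.1–1, 3 and 8 μg/mL. Positive controls were rifampin for PXR, CITCO for CAR and 3-methylcholanthrene for AhR.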

[2] = Tmax in BALB/c mouse lung at 100 mg/kg administered via oral gavage after 0.25 to 24 hrs by LC-MS analysis; format: ADME, organism-based
Method in brief: (§1)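 Female BALB/c mice (20 g) got a single 100 mg/kg oral gavage dose. Three animals were sacrificed per time point at 0, 0.25, 0.5, 1, 2, 4, 8 and 24 h. Cardiac blood was spun at 12 000g, 4 °C for plasma. Lungs were bead-beaten in water and the supernatant taken. Both matrices were quantified by LC-MS/MS with an indole-2-carboxamide internal standard. Parameters came from noncompartmental analysis.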

[3] = AUMClast in BALB/c mouse plasma at 100 mg/kg administered via oral gavage after 0.25 to 24 hrs by LC-MS analysis; format: ADME, organism-based; settings: in vivo
Method in brief: (§2)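 Female BALB/c mice (20 g), single oral gavage dose of 100 mg/kg. Cardiac blood and lungs taken at 0, 0.25, 0.5, 1, 2, 4, 8 and 24 h (n = 3 per time point). Plasma separated by centrifugation; lungs bead-beaten in water and supernatant recovered. Drug quantified by LC-MS/MS against an indole-2-carboxamide internal standard. Parameters derived by noncompartmental analysis.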

[4] = AUClast in BALB/c mouse plasma at 100 mg/kg administered via oral gavage after 0.25 to 24 hrs by LC-MS analysis; format: ADME, organism-based; design: dose 100 mg/kg, time 0.25-24 hr, route oral; method in brief: as §2
[5] = test system: Mycobacterium tuberculosis; test: Antimycobacterial activity against Mycobacterium tuberculosis H37Rv grown on serum of 100 mg/kg, po treated BALB/c mouse for 30 to 120 mins assessed as reduction in bacterial growth followed by bacterial addition incubated for 7 days by alamar blue reagent based serum inhibition titration assay; format: functional, organism-based
Method in brief: (§3)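 Six-week-old female BALB/c mice (20 g) given one oral dose as suspension in 0.5% CMC in water; isoniazid 10 mg/kg as positive control, vehicle as negative. Serum collected at 30, 60 and 120 min, pooled from three mice per time point, 2-fold serially diluted. 10^4 CFU H37Rv added per well, 7 days at 37 °C. alamarBlue added for 16−18 h, fluorescence read at Ex544/Em590 and plotted against serum titration.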

[6] = test system: Mycobacterium tuberculosis; test: Antimycobacterial activity against Mycobacterium tuberculosis H37Rv infected in BALB/c mouse model assessed as reduction in CFU counts in lung at 200 mg/kg administered daily via oral gavage for 5 days per week measured after 28 days post dosage relative to control; format: functional
Method in brief: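 Bactericidal-dose model in aerosol-infected BALB/c mice given 25, 50, 100 or 200 mg/kg orally in 0.5% carboxymethylcellulose in water for 4 weeks. Lung CFU compared with the count at treatment initiation; survival also recorded.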

[7] = Oral bioavailability in BALB/c mouse at 100 mg/kg administered as single dose for 30 to 120 mins followed by Mycobacterium tuberculosis H37Rv addition to compound treated serum incubated for 7 days by alamar blue reagent based serum inhibition titration assay; format: ADME, organism-based; settings: in vivo; method in brief: as §3
[8] = Cmax in BALB/c mouse plasma at 100 mg/kg administered via oral gavage after 0.25 to 24 hrs by LC-MS analysis; format: ADME, organism-based; design: dose 100 mg/kg, route oral; method in brief: as §2
[9] = AUClast in BALB/c mouse lung at 100 mg/kg administered via oral gavage after 0.25 to 24 hrs by LC-MS analysis; format: ADME, organism-based; settings: in vivo; method in brief: as §2
[10] = Tmax in BALB/c mouse plasma at 100 mg/kg administered via oral gavage after 0.25 to 24 hrs by LC-MS analysis; format: ADME, organism-based; method in brief: as §1
[11] = Mean residence time (last) in BALB/c mouse lung at 100 mg/kg administered via oral gavage by LC-MS analysis; format: ADME, organism-based; method in brief: as §2
[12] = test system: Mycobacterium tuberculosis; test: Antimycobacterial activity against Mycobacterium tuberculosis H37Rv infected in BALB/c mouse model assessed as protection against mouse mortality at 12.5 to 100 mg/kg administered daily via oral gavage for 5 days per week measured after 14 to 28 days post dosage; format: functional, organism-based
[13] = test system: Mycobacterium tuberculosis; test: Antimycobacterial activity against Mycobacterium tuberculosis H37Rv infected in BALB/c mouse model assessed as reduction in CFU counts in lung at 100 mg/kg administered daily via oral gavage for 5 days per week measured after 14 days post dosage relative to control; format: functional
Method in brief: (§4)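 Female BALB/c mice, 4-6 weeks old, aerosol-infected with H37Rv (about 10^3 CFU); five mice taken on day 1 for lung implantation CFU. From day 1, 12.5, 25, 50 or 100 mg/kg in 0.5% carboxymethylcellulose by daily oral gavage, 5 days/week. Ethambutol 100 mg/kg as positive control, untreated infected mice as negative, 5 mice per group. Lung homogenates plated on 7H11 selective agar on days 14 and 28.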

[14] = test system: Mycobacterium tuberculosis; test: Antimycobacterial activity against Mycobacterium tuberculosis H37Rv infected in BALB/c mouse model assessed as reduction in CFU counts in lung at 100 mg/kg administered daily via oral gavage for 5 days per week measured after 28 days post dosage relative to control; format: functional; method in brief: as §4
[15] = AUMClast in BALB/c mouse lung at 100 mg/kg administered via oral gavage after 0.25 to 24 hrs by LC-MS analysis; format: ADME, organism-based; settings: in vivo; method in brief: as §2
[16] = Cmax in BALB/c mouse lung at 100 mg/kg administered via oral gavage after 0.25 to 24 hrs by LC-MS analysis; format: ADME, organism-based; design: dose 100 mg/kg, route oral; method in brief: as §2
[17] = Mean residence time (last) in BALB/c mouse plasma at 100 mg/kg administered via oral gavage by LC-MS analysis; format: ADME, organism-based; method in brief: as §2
[18] = test system: Mycobacterium tuberculosis H37Rv; test: Inhibition of MmpL3 in clinical isolates of drug sensitive Mycobacterium tuberculosis H37Rv after 7 to 14 days by alamar blue assay

Cc1ccc2cc3c(ccc4ccccc43)c3c2c1CC3 [3-METHYLCHOLANTHRENE]
Activity [1]: Active

CC1(C)CCC(NC(=O)c2cc3c(Cl)cc(Cl)cc3[nH]2)CC1
Tmax [2]: 2 h
AUMClast [3]: 36.4 hr.hr.ug/ml
AUC(0-t) [4]: 5620 ng·h/mL
Activity [5]: Active
Activity [6]: inactive
Drug uptake [7]: Active
Cmax [8]: 670 ng/mL
AUClast [9]: 18.1 µg·h/g
Tmax [10]: 2 h
MRT last [11]: 8.3 h
Activity [12]: Active
Activity [13]: 0.45 log10CFU
Activity [14]: 1.08 log10CFU
AUMClast [15]: 150 hr2.ug/g
Cmax [16]: 1300 ng/g
MRT last [17]: 6.47 h

Cc1cc(C)c2[nH]c(C(=O)NC3CCCCCC3)cc2c1
MIC90 [18]: 3.5 µM (≈ 0.995 µg/mL)

O=C(NC1CCC2(CCCCC2)CC1)c1cc2c(Cl)cc(Cl)cc2[nH]1
Activity [5]: inactive
Drug uptake [7]: Not Active
MIC90 [18]: 0.005 µM (≈ 0.0019 µg/mL)

Nc1ccc2[nH]c(C(=O)NC3CCCCCCC3)cc2c1
MIC90 [18]: 80 µM (≈ 22.8 µg/mL)

Cc1ccc2[nH]c(C(=O)NC3CCCCCCC3)cc2c1
MIC90 [18]: 0.88 µM (≈ 0.25 µg/mL)

Cc1cc(C)c2cc(CNC(=O)C3CCCCCC3)[nH]c2c1
MIC90 [18]: 54 µM (≈ 16.1 µg/mL)

Cc1cccc2[nH]c(C(=O)NC3CCCCCC3)cc12
MIC90 [18]: 0.93 µM (≈ 0.251 µg/mL)

CC1(C)[C@@H]2CC[C@@H](CNC(=O)c3cc4c(Cl)cc(Cl)cc4[nH]3)[C@H]1C2
MIC90 [18]: 175 µM (≈ 63.9 µg/mL)

O=C(NC1Cc2ccccc2C1)c1cc2c(Cl)cc(Cl)cc2[nH]1
MIC90 [18]: 0.72 µM (≈ 0.249 µg/mL)

Cc1cc(C)c2cc(CNC3CCCCCCC3)[nH]c2c1
MIC90 [18]: 0.31 µM (≈ 0.0882 µg/mL)

COc1cc(OC)c2cc(C(=O)NC3CCCCCCC3)[nH]c2c1
MIC90 [18]: 0.19 µM (≈ 0.0628 µg/mL)

O=C(N[C@@H]1C[C@H]2CC[C@@H]1C2)c1cc2c(Cl)cc(Cl)cc2[nH]1 (relative stereo)
MIC90 [18]: 0.39 µM (≈ 0.126 µg/mL)

CC(C)=CCC/C(C)=C/CNC(=O)c1cc2c(F)cc(F)cc2[nH]1
MIC90 [18]: > 192 µM

COc1cc(OC)c2cc(C(=O)NC3CCCCCC3)[nH]c2c1
MIC90 [18]: 3.2 µM (≈ 1.01 µg/mL)

Nc1cccc2[nH]c(C(=O)NC3CCCCCCC3)cc12
MIC90 [18]: 20 µM (≈ 5.71 µg/mL)

CN1C2CCCC1CC(NC(=O)c1cc3c(Cl)cc(Cl)cc3[nH]1)C2 (stereo unspecified)
MIC90 [18]: 10.9 µM (≈ 3.99 µg/mL)

O=C(NC1CCC2(CCCCC2)CC1)c1cc2c(F)cc(F)cc2[nH]1
Activity [5]: inactive
Drug uptake [7]: Not Active
MIC90 [18]: 0.003 µM (≈ 0.00104 µg/mL)

Cc1cccc2cc(C(=O)NC3CCCCCC3)[nH]c12
MIC90 [18]: 30 µM (≈ 8.11 µg/mL)

O=C(NC12CC3CC(CC(C3)C1)C2)c1cc2c(Cl)cc(Cl)cc2[nH]1
Activity [5]: inactive
Drug uptake [7]: Not Active
MIC90 [18]: 0.011 µM (≈ 0.004 µg/mL)
